From ChEMBL document CHEMBL4316609, “Chemical synthesis and functional characterization of a new class of ceramide analogues as anti-cancer agents” (Bioorg Med Chem, 2019)

Columns and labels:
Assay type in all cases: functional, cell-based
SiHa = experiment: Cytotoxicity against human SiHa cells measured after 48 hrs by MTT assay
Outline: (§1)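 Seeded at 7x10^3 cells/well and allowed 24 h to attach. Compounds added at final 0 to 200 μM and incubated 48 h. Viability read by MTT. IC50 taken as the concentration giving 50% growth inhibition; mean ± SD, N = 4.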

SW-620 = experiment: Cytotoxicity against human SW620 cells measured after 48 hrs by MTT assay; conditions: SW-620, 48 h; outline: as §1
[1] = Cytotoxicity against human SA cells measured after 48 hrs by MTT assay; conditions: +SA cell; outline: as §1
MCF7 = experiment: Cytotoxicity against human MCF7 cells measured after 48 hrs by MTT assay; conditions: MCF7, 48 h; outline: as §1
HepG2 = experiment: Cytotoxicity against human HepG2 cells measured after 48 hrs by MTT assay; conditions: HepG2, 48 h; outline: as §1
A-431 = experiment: Cytotoxicity against human A431 cells measured after 48 hrs by MTT assay; conditions: A-431, 48 h; outline: as §1

C/C=C/C=C/C(=O)N[C@H](C(=O)NCCCCCCCCCCCCCCCCCC)[C@@H](C)O
IC50 (SiHa): > 200 µM
IC50 (SW-620): 200 µM
IC50 [1]: > 200 µM
IC50 (MCF7): 79.6 µM
IC50 (HepG2): 284 µM
IC50 (A-431): 187 µM

CCCCCCCCCCCCNC(=O)[C@@H](NS(=O)(=O)c1ccc(C)cc1)[C@@H](C)O
IC50 (SiHa): 31.6 µM
IC50 (SW-620): 25.6 µM
IC50 [1]: 27.2 µM
IC50 (MCF7): 31.1 µM
IC50 (HepG2): 25.8 µM
IC50 (A-431): 25.2 µM

CCCCCCCCCCCCCCCCCCNC(=O)[C@@H](N)[C@@H](C)O
IC50 (SiHa): 39.5 µM
IC50 (SW-620): 21.4 µM
IC50 [1]: > 200 µM
IC50 (MCF7): 27.4 µM
IC50 (HepG2): 44.5 µM
IC50 (A-431): 21.3 µM

CCCCCCCCCCCCCCCCCCNC(=O)[C@@H](NC(=O)c1cccs1)[C@@H](C)O
IC50 (SW-620): 200 µM
IC50 [1]: 53.5 µM
IC50 (MCF7): 25.7 µM
IC50 (HepG2): 92 µM
IC50 (A-431): 33.3 µM

CCCCCCCCCCCCNC(=O)[C@@H](NC(=O)Cc1c[nH]c2ccccc12)[C@@H](C)O
IC50 (SiHa): 13.6 µM
IC50 (SW-620): 22 µM
IC50 [1]: 20 µM
IC50 (MCF7): 15.5 µM
IC50 (HepG2): 22.6 µM
IC50 (A-431): 23.4 µM

CCCCCCCCCCCCNC(=O)[C@@H](NC(=O)c1cc2ccccc2n1C)[C@@H](C)O
IC50 (SW-620): > 200 µM
IC50 [1]: 31.3 µM
IC50 (MCF7): 31.3 µM

CCCCCCCCCCCCNC(=O)[C@@H](NC(=O)c1cc2ccccc2o1)[C@@H](C)O
IC50 (SiHa): 12.8 µM
IC50 (SW-620): 21.3 µM
IC50 [1]: 10.5 µM
IC50 (MCF7): 20.9 µM
IC50 (HepG2): 22.9 µM
IC50 (A-431): 20 µM

CCCCCCCCNC(=O)[C@@H](NC(=O)c1nccc2ccccc12)[C@@H](C)O
IC50 (SiHa): 66 µM
IC50 (SW-620): 67.8 µM
IC50 [1]: 22.9 µM
IC50 (MCF7): 63.2 µM
IC50 (HepG2): 88.2 µM
IC50 (A-431): 26.9 µM

CCCCCCCCCCCCNC(=O)[C@@H](NS(=O)(=O)c1cccs1)[C@@H](C)O
IC50 (SiHa): 30.9 µM
IC50 (SW-620): 27.9 µM
IC50 [1]: 20.1 µM
IC50 (MCF7): 19.1 µM
IC50 (HepG2): 25.9 µM
IC50 (A-431): 22 µM

CCCCCCCCCCCCCCCCCCNC(=O)[C@@H](NC(=O)/C=C/c1ccccc1)[C@@H](C)O
IC50 (SiHa): 35.9 µM
IC50 (SW-620): 200 µM
IC50 [1]: 47.1 µM
IC50 (MCF7): 39.2 µM

CCCCCCCCCCCCCCCCCCNC(=O)[C@@H](NC(=O)c1cc2ccccc2n1C)[C@@H](C)O
IC50 (SW-620): 124 µM
IC50 [1]: 36.4 µM
IC50 (MCF7): 36.4 µM
IC50 (A-431): 61 µM

CCCCCCCCCCCCNC(=O)[C@@H](NC(=O)/C=C/c1ccccc1)[C@@H](C)O
IC50 (SW-620): 200 µM

C/C=C/C=C/C(=O)N[C@H](C(=O)NCCCCCCCCCCCC)[C@@H](C)O
IC50 (SW-620): 200 µM
IC50 (MCF7): 37.1 µM

CCCCCCCCCCCCCCCCCCNC(=O)[C@@H](NS(=O)(=O)c1ccc2ccccc2c1)[C@@H](C)O
IC50 (SiHa): 19.9 µM
IC50 (SW-620): 24.6 µM
IC50 [1]: 21.2 µM
IC50 (MCF7): 27.8 µM
IC50 (HepG2): 19.8 µM
IC50 (A-431): 23.7 µM

CCCCCCCCCCCCCCCCCCNC(=O)[C@@H](NC(=O)c1ccccc1)[C@@H](C)O
IC50 (SiHa): 38.2 µM
IC50 (SW-620): 200 µM
IC50 [1]: > 400 µM
IC50 (MCF7): 31.8 µM

CCCCCCCCCCCCCCNC(=O)[C@@H](NC(=O)c1ccccc1)[C@@H](C)O
IC50 (SW-620): 200 µM
IC50 [1]: 56 µM
IC50 (MCF7): 24.8 µM
IC50 (HepG2): 54.2 µM

C/C=C/C=C/C(=O)N[C@H](C(=O)NCCCCCCCCCCCCCC)[C@@H](C)O
IC50 (SW-620): 200 µM
IC50 (MCF7): 27.8 µM

CCCCCCCCNC(=O)[C@@H](NC(=O)c1ccco1)[C@@H](C)O
IC50 (SW-620): 200 µM
IC50 [1]: 64.7 µM
IC50 (MCF7): 91.8 µM
IC50 (A-431): 64.5 µM

CCCCCCCCCCCCCCNC(=O)[C@@H](NC(=O)c1cc2ccccc2o1)[C@@H](C)O
IC50 (SiHa): 14.2 µM
IC50 (SW-620): 26.7 µM
IC50 [1]: 9.61 µM
IC50 (MCF7): 23.4 µM
IC50 (HepG2): 23.4 µM
IC50 (A-431): 20.1 µM

CCCCCCCCCCCCCCNC(=O)[C@@H](NC(=O)/C=C/c1ccccc1)[C@@H](C)O
IC50 (SiHa): 35.8 µM
IC50 (SW-620): 200 µM
IC50 [1]: 80.9 µM
IC50 (MCF7): 64.6 µM
IC50 (A-431): 64.9 µM

CCCCCCCCCCCCCCCCCCNC(=O)[C@@H](NC(=O)c1ccco1)[C@@H](C)O
IC50 (SiHa): 13.3 µM
IC50 (SW-620): > 200 µM
IC50 [1]: 52.6 µM
IC50 (MCF7): 21.4 µM
IC50 (HepG2): 42.3 µM
IC50 (A-431): 19.9 µM

CCCCCCCCCCCCCCCCCCNC(=O)[C@@H](NC(=O)c1cc2ccccc2[nH]1)[C@@H](C)O
IC50 (SiHa): 29.6 µM
IC50 (SW-620): 23.6 µM
IC50 [1]: 35.6 µM
IC50 (MCF7): 35.6 µM
IC50 (HepG2): 89.4 µM
IC50 (A-431): 81 µM

CCCCCCCCCCCCCCCCCCNC(=O)[C@@H](NS(=O)(=O)c1cccs1)[C@@H](C)O
IC50 (SW-620): > 200 µM
IC50 [1]: > 200 µM
IC50 (MCF7): > 200 µM

CCCCCCCCCCCCCCNC(=O)[C@@H](NC(=O)c1nccc2ccccc12)[C@@H](C)O
IC50 (SiHa): 21.6 µM
IC50 (SW-620): 30.4 µM
IC50 [1]: 24.4 µM
IC50 (MCF7): 22.8 µM
IC50 (HepG2): 28.6 µM
IC50 (A-431): 23 µM

CCCCCCCCNC(=O)[C@@H](NC(=O)c1ccccc1)[C@@H](C)O
IC50 (SW-620): 200 µM
IC50 [1]: 34.6 µM
IC50 (A-431): 61.3 µM

CCCCCCCCCCCCCCNC(=O)[C@@H](NC(=O)c1ccco1)[C@@H](C)O
IC50 (SW-620): 200 µM

CCCCCCCCCCCCCCCCCCNC(=O)[C@@H](NC(=O)c1cc2ccccc2o1)[C@@H](C)O
IC50 (SW-620): > 200 µM
IC50 (A-431): 78.8 µM

CCCCCCCCCCCCCCCCCCNC(=O)[C@@H](NC(=O)Cc1c[nH]c2ccccc12)[C@@H](C)O
IC50 (SiHa): 65.8 µM
IC50 [1]: 54.9 µM
IC50 (MCF7): 37.3 µM
IC50 (HepG2): 57.6 µM
IC50 (A-431): 31.8 µM

CCCCCCCCNC(=O)[C@@H](NC(=O)/C=C/c1ccccc1)[C@@H](C)O
IC50 (SiHa): 41.4 µM
IC50 (SW-620): 61.4 µM
IC50 [1]: 25.6 µM
IC50 (MCF7): 35.1 µM
IC50 (HepG2): 55.6 µM
IC50 (A-431): 36 µM

CCCCCCCCCCCCCCCCCCNC(=O)[C@@H](NS(=O)(=O)c1ccc(C)cc1)[C@@H](C)O
IC50 (SiHa): 29.8 µM
IC50 (SW-620): 32.5 µM
IC50 [1]: 47.9 µM
IC50 (MCF7): 60.1 µM
IC50 (HepG2): 75.8 µM
IC50 (A-431): 34 µM

CCCCCCCCCCCCCCNC(=O)[C@@H](NC(=O)c1cc2ccccc2[nH]1)[C@@H](C)O
IC50 (SiHa): 14.2 µM
IC50 (SW-620): 15.2 µM
IC50 [1]: 12.1 µM
IC50 (MCF7): 15.1 µM
IC50 (HepG2): 10.5 µM
IC50 (A-431): 12.2 µM

CCCCCCCCCCCCCCNC(=O)[C@@H](NC(=O)c1cccs1)[C@@H](C)O
IC50 (SiHa): 63 µM
IC50 (SW-620): 78.4 µM
IC50 [1]: 21.2 µM
IC50 (MCF7): 36.1 µM
IC50 (HepG2): 88.4 µM
IC50 (A-431): 26.4 µM

CCCCCCCCCCCCNC(=O)[C@@H](NC(=O)c1cccs1)[C@@H](C)O
IC50 (SiHa): 23.9 µM
IC50 (SW-620): 29.2 µM
IC50 [1]: 23.3 µM
IC50 (MCF7): 30.4 µM
IC50 (HepG2): 30.1 µM
IC50 (A-431): 16.6 µM

CCCCCCCCCCCCCCNC(=O)[C@@H](NS(=O)(=O)c1cccs1)[C@@H](C)O
IC50 (SiHa): 20.4 µM
IC50 (SW-620): 18.4 µM
IC50 [1]: 11.6 µM
IC50 (MCF7): 18.7 µM
IC50 (HepG2): 21.6 µM
IC50 (A-431): 22 µM

CCCCCCCCCCCCNC(=O)[C@@H](NC(=O)c1cc2ccccc2[nH]1)[C@@H](C)O
IC50 (SiHa): 21.2 µM
IC50 (SW-620): 18.8 µM
IC50 [1]: 12.3 µM
IC50 (MCF7): 12.3 µM
IC50 (HepG2): 12 µM
IC50 (A-431): 10.3 µM
